Assay results: ChEMBL document CHEMBL1131304, “Epidoxoform: a hydrolytically more stable anthracycline-formaldehyde conjugate toxic to resistant tumor cells” (J Med Chem, 1998)

Legend:
[1] = Compound was evaluated for its half life at 37 degree Centigrade.
[2] = Compound was evaluated for its half life at 25 degree Centigrade
MCF7 [3] = assay: (§1) Compound was tested for its toxicity against doxorubicin resistant human breast cancer cells (MCF-7/ADR).; type: functional, cell-based
In short: (§2)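 MCF-7 and MCF-7/ADR cells were grown at 37 °C in 5% CO2 in phenol red-free RPMI 1640 with 10% FBS, 2 mM L-glutamine, 25 mM HEPES and penicillin/streptomycin. MCF-7/ADR medium also held 5 μM doxorubicin. Cells were exposed to drug for 3 h in RPMI 1640/10% FBS/1% DMSO, then stained by crystal violet. IC50 was given as nmolar equiv/L.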

MCF7 [4] = assay: Compound was tested for its toxicity against human breast cancer cells(MCF-7); type: functional, cell-based; in short: as §2
NCI/ADR-RES = assay: as §1; type: functional, cell-based; in short: as §2

half-life [1] [min]	half-life [2] [min]	Compound	IC50 (MCF7 [3]) [nM equiv l-1]	IC50 (MCF7 [4]) [nM equiv l-1]	IC50 (NCI/ADR-RES) [nM equiv l-1]
15	35	COc1cccc2c1C(=O)c1c(O)c3c(c(O)c1C2=O)C[C@@](O)(C(=O)CO)C[C@@H]3O[C@@H]1C[C@@H](N)[C@H](O)[C@@H](C)O1	–	–	–
–	–	COc1cccc2c1C(=O)c1c(O)c3c(c(O)c1C2=O)C[C@@](O)(C(C)=O)C[C@@H]3OC1CC2C(OCN2CN2COC3C(C)OC(O[C@H]4C[C@](O)(C(C)=O)Cc5c(O)c6c(c(O)c54)C(=O)c4c(OC)cccc4C6=O)CC32)C(C)O1 (some centres undefined) [DAUNOFORM]	10	8	–
–	–	COc1cccc2c1C(=O)c1c(O)c3c(c(O)c1C2=O)C[C@@](O)(C(C)=O)C[C@@H]3O[C@H]1C[C@H](N)[C@H](O)[C@H](C)O1 [DAUNORUBICIN]	–	60	2000
–	–	COc1cccc2c1C(=O)c1c(O)c3c(c(O)c1C2=O)C[C@@](O)(C(=O)CO)C[C@@H]3OC1CC2C(OCN2CN2COC3C(C)OC(O[C@H]4C[C@](O)(C(=O)CO)Cc5c(O)c6c(c(O)c54)C(=O)c4c(OC)cccc4C6=O)CC32)C(C)O1 (some centres undefined) [DOXOFORM]	–	2	1
–	–	COc1cccc2c1C(=O)c1c(O)c3c(c(O)c1C2=O)C[C@@](O)(C(=O)CO)C[C@@H]3O[C@H]1C[C@H](N)[C@H](O)[C@H](C)O1 [DOXORUBICIN]	–	300	10000
–	–	COc1cccc2c1C(=O)c1c(O)c3c(c(O)c1C2=O)C[C@@](O)(C(=O)CO)C[C@@H]3O[C@H]1C[C@H]2C(OCN3CN2CO[C@H]2[C@@H](C)O[C@@H](O[C@H]4C[C@](O)(C(=O)CO)Cc5c(O)c6c(c(O)c54)C(=O)c4c(OC)cccc4C6=O)C[C@@H]23)[C@H](C)O1 (some centres undefined) [EPIDOXOFORM]	–	65	70
–	–	COc1cccc2c1C(=O)c1c(O)c3c(c(O)c1C2=O)C[C@@](O)(C(=O)CO)C[C@@H]3O[C@H]1C[C@H](N)[C@@H](O)[C@H](C)O1 [EPIRUBICIN]	–	200	> 10000
